Source: ChEMBL document CHEMBL4033608, “Benzophenone and Fimetarone Derivatives from the Coprophilous Fungus Delitschia confertaspora” (J Nat Prod, 2017)
Active and inactive are the calls of the source.

Tests used:
GLI56 = assay: Cytotoxicity against human GLI56 cells assessed as reduction in cell viability up to 10 uM by Cell-Titer Glo assay; format: functional, cell-based
In short: (§1)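 Viability read by CellTiter-Glo: reagent added 1:1 to the well medium, plates kept in foil and shaken 2 min at room temperature, paused 2 min, then shaken 2 min more, and luminescence measured. Compounds were tested at concentrations up to 10 μM. Sphaeropsidin A served as positive control and a DMSO blank as negative control.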

Cryptococcus neoformans = assay: Antimicrobial activity against Cryptococcus neoformans at 100 ug/disc by standard disc dassay; format: functional
Bacillus subtilis = assay: Antimicrobial activity against Bacillus subtilis at 100 ug/disc by standard disc dassay; format: functional
MDA-MB-231 = assay: Cytotoxicity against human MDA-MB-231 cells assessed as reduction in cell viability up to 10 uM by Cell-Titer Glo assay; format: functional, cell-based; in short: as §1
Escherichia coli = assay: Antimicrobial activity against Escherichia coli at 100 ug/disc by standard disc dassay; format: functional
Candida albicans = assay: Antimicrobial activity against Candida albicans at 100 ug/disc by standard disc dassay; format: functional
D453 (Homo sapiens) = assay: Cytotoxicity against human D453 cells assessed as reduction in cell viability up to 10 uM by Cell-Titer Glo assay
Staphylococcus aureus = assay: Antimicrobial activity against Staphylococcus aureus at 100 ug/disc by standard disc dassay; format: functional

Measured: Activity

COC(=O)c1cc(OC)cc(O)c1C(=O)c1cc(C(C)=O)c2oc3cc(OC)cc(C(=O)OC)c3c(=O)c2c1
inactive: all assays above

COC(=O)c1cc(OC)cc(O)c1C1=C2CC3(COc4cc(OC)cc(C(=O)OC)c4C3=O)C(=O)C(C(C)=O)=C2C=C(C)O1 (centres undefined)
inactive: all assays above

COC(=O)c1cc(OC)cc(O)c1C(=O)c1cc(C(C)=O)c(O)c(C(=O)c2c(O)cc(OC)cc2C(=O)OC)c1
inactive: all assays above
